Data set [1] is described as follows: Half life in CD-1 mouse liver S9 fraction at 1 uM measured up to 60 mins in presence of NADPH by LC-MS analysis. In kind it is ADME, subcellular.
For data set [2], the target named is T1, Mitogen-activated protein kinase kinase kinase 7 (Homo sapiens, UniProt O43318).
T1 sequence (O43318 whole entry): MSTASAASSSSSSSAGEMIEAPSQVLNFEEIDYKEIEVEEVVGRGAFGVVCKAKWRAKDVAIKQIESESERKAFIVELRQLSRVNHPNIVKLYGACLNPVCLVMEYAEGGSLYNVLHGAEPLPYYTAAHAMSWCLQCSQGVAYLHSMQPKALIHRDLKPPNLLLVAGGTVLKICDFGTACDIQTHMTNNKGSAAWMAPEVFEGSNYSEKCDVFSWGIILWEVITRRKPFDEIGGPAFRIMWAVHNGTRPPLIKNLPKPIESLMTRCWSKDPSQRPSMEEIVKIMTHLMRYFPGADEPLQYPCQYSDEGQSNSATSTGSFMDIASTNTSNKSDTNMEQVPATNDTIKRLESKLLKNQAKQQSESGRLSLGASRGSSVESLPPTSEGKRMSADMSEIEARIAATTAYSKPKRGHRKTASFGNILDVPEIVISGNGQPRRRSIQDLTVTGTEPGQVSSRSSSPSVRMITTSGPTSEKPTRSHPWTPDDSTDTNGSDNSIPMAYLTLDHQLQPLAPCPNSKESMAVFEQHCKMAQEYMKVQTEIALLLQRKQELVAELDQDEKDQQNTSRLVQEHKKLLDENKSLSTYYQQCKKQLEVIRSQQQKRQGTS
In words: Binding affinity to wild-type human partial length TAK1 (M1 to Q303 residues) expressed in mammalian expression system by Kinomescan method. The procedure, abridged: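 Dissociation constant for TAK1 binding measured on the KdELECT platform.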

Data set [3] in a line: Apparent permeability across basolateral to apical side in human Caco-2 cells at 2 uM after 2 hrs by LC/MS-MS analysis. In kind it is ADME, cell-based. For orientation: Passage across Caco-2 layers is used to estimate intestinal permeability.
In data set [4] the target is Serine/threonine-protein kinase 32A (Homo sapiens) (UniProt Q8WU08). Briefly: Inhibition of wild-type human full-length YANK1 (M1 to L396 residues) expressed in mammalian expression system at 10 uM by Kinomescan method relative to control. The procedure, abridged: (§1)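 Single-concentration screen at 10 μM across a 468-kinase KINOMEscan panel (453 human, 403 wild-type kinases). Binding to each kinase was read out as percent inhibition relative to control, with >65% taken as the inhibition cutoff.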

Data set [5] in a line: Half life in human liver S9 fraction at 1 uM measured up to 60 mins in presence of NADPH by LC-MS analysis. It counts as ADME, subcellular.
A short description of data set [6]: Half life in rat liver S9 fraction at 1 uM measured up to 60 mins in presence of NADPH by LC-MS analysis. In kind it is ADME, subcellular.
Data set [7] concerns Tyrosine-protein kinase ABL1 (Homo sapiens), P00519 [H396P]. Briefly: Inhibition of human ABL1 H396P mutant (S229 to K512 residues) expressed in mammalian expression system at 10 uM by kinomescan method relative to control. In outline:
as §1

The nature of data set [8]: Apparent permeability across apical to basolateral side in human Caco-2 cells at 2 uM after 2 hrs by LC/MS-MS analysis. In kind it is ADME, cell-based.
For data set [9], the target named is Eukaryotic translation initiation factor 2-alpha kinase 1 (Homo sapiens) (UniProt Q9BQI3). In words: Inhibition of wild-type human partial length EIF2AK1 (Q147 to E603 residues) expressed in mammalian expression system at 10 uM by Kinomescan method relative to control. In outline:
as §1

Data set [10] can be described thus: Aqueous solubility of compound in pH 7.4 PBS buffer measured after 24 hrs by HPLC-UV analysis. It counts as physicochemical.
The target of data set [11] is Activated CDC42 kinase 1 (Homo sapiens) (UniProt Q07912). Briefly: Inhibition of wild-type human partial length TNK2 (S159 to D474 residues) expressed in bacterial expression system at 10 uM by Kinomescan method relative to control. The procedure, abridged: as §1
Data set [12] is described as follows: Efflux ratio of apparent permeability across basolateral to apical side over apical to basolateral side in human Caco-2 cells at 2 uM after 2 hrs by LC/MS-MS analysis. It counts as ADME, cell-based.
Data set [13] relates to HCT-15. In words: Cytotoxicity against TNFalpha-induced human HCT-15 cells assessed as reduction in cell viability preincubated for 2 hrs followed by TNFalpha stimulation and measured after 72 hrs by celltiter-glo assay. It counts as functional, cell-based. (In general: ATP-based viability assays read luminescence as a measure of living cells.)

Converted amounts (≈) assume the structure as drawn. A value given as a limit tells only on which side of the number the result lay.

One may read the half-life as how long it takes for the measured level to halve. The Kd is the free concentration of one partner at which half of the binding sites on the other are occupied at equilibrium, for simple one-to-one binding. Low readings indicate a tighter complex, high ones a looser complex. Usually Papp B→A stands for the apparent permeability from the basolateral to the apical side of a cell layer. Broadly, the inhibition is the relative decrease from the control value, in per cent. Higher therefore signals strong suppression. Usually Papp A→B stands for the apparent permeability from the apical to the basolateral side of a cell layer. In general, solubility refers to the dissolved amount per volume that the medium holds. Low values mean a poorly soluble substance, high ones a readily soluble substance. By efflux ratio is commonly meant a quotient of directional permeabilities that is used to spot active efflux. The EC50 is the midpoint of the concentration-response curve.

Eukaryotic translation initiation factor 2-alpha kinase 1 (Homo sapiens), sequence (Q9BQI3 whole entry, the tested form may be a part): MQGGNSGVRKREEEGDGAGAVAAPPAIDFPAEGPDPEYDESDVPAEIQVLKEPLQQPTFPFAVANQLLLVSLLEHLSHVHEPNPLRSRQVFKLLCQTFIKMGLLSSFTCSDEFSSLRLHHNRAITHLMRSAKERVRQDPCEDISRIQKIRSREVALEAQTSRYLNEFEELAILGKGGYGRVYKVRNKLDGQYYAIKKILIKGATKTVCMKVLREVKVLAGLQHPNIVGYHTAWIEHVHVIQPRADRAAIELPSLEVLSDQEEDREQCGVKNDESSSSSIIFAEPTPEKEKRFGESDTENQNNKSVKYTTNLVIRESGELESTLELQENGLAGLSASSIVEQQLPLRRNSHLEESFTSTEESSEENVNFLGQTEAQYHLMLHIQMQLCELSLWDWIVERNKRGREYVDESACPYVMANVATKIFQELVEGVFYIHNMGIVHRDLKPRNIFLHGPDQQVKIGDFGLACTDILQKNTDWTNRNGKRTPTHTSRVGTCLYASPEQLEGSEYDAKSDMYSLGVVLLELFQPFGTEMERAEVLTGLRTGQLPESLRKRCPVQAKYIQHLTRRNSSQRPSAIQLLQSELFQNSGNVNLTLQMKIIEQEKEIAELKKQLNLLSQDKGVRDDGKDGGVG
Activated CDC42 kinase 1 (Homo sapiens), sequence (Q07912 whole entry, looked up, the tested form may be a part): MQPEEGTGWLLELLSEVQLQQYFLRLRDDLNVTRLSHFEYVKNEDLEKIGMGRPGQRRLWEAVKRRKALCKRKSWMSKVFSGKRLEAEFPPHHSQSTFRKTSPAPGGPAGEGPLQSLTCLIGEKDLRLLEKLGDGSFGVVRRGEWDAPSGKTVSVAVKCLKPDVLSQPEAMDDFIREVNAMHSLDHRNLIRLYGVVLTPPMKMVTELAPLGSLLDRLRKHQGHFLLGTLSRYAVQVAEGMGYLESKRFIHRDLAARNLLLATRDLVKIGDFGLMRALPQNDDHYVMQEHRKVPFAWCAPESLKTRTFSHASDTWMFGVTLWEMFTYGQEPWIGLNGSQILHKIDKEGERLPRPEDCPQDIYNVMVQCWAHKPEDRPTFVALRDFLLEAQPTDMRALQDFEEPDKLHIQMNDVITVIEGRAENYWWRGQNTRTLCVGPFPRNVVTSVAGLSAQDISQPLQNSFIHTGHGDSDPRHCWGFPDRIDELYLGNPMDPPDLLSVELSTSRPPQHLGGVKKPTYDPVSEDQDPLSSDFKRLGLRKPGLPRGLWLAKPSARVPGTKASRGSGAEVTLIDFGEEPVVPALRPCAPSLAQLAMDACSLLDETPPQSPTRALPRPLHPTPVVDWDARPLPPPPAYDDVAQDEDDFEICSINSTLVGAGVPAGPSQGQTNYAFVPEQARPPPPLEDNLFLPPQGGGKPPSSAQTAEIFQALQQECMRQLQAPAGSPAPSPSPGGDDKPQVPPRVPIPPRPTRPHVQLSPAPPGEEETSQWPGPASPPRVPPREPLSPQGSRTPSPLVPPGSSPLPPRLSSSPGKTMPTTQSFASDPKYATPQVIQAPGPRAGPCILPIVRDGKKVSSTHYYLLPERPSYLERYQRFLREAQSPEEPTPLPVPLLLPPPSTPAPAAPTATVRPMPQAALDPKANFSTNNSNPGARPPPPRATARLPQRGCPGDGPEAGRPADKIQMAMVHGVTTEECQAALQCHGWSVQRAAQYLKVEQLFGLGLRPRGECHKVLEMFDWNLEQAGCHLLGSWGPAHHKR
Serine/threonine-protein kinase 32A (Homo sapiens), sequence (Q8WU08 whole entry, the tested form may be a part): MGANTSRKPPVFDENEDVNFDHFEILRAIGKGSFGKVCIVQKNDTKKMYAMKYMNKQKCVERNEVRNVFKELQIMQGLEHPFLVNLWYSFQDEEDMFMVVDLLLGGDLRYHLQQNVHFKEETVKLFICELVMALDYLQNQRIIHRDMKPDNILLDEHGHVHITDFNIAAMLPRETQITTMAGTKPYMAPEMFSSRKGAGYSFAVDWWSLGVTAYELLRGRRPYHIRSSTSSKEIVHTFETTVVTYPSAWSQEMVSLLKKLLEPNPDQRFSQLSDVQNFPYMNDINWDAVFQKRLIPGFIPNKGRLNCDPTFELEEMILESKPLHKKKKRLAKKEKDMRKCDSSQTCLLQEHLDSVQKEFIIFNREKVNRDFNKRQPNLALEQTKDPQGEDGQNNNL

For the compound `CNC(=O)CN(Cc1ccccc1OC(F)F)C(=O)c1c[nH]c(C(=O)N2CCCC2)n1`, the half-life at 1 µM in data set [1], in data set [5] and in data set [6] was greater than 2 h in each case. The compound also displayed a Kd in [2] of 0.055 µM. Further, the Papp B→A at 2 h, 2 µM in [3] is 20 ×10⁻⁶ cm/s. Further, the inhibition in data set [4], in data set [7], in data set [9] and in [11] was greater than 65% throughout. For the same compound, the Papp A→B at 2 h, 2 µM in data set [8] turned out to be 1 ×10⁻⁶ cm/s. In addition, in data set [10], the concentration in solution (solubility at 24 h) was 30 µM (≈ 13.1 µg/mL). Besides, the efflux ratio at 2 h, 2 µM in data set [12] was 20.
In the case of `COc1cc(O)c2c(c1)/C=C/C[C@H](O)[C@H](O)C(=O)/C=C\C[C@H](C)OC2=O`, the EC50 in data set [13] came to 0.002 µM.

(Values after ChEMBL document CHEMBL4706727, “Discovery of 2,4-1H-Imidazole Carboxamides as Potent and Selective TAK1 Inhibitors” (ACS Med Chem Lett, 2021).)
